# Hits are enriched below; roughly 3% of the tested compounds scored in any of these assays.
# TMEM16A act = activators or potentiators of mouse TMEM16A chloride channel. AID 623877. 340,000 tested, 0.3% active. Q8BHY3. HEK293 TMEM16A/YFP-H148Q/I152L, iodide quench fluorescence; stronger effect = lower value. B-score at 10 µM;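 active means fluorescence-ratio B-score plate-corrected deviation score at least 3 library SD below zero, with starting fluorescence score within 5 deviations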;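 further: channel opened by trigger with iodide after compound preincubation; score built on the fluorescence ratio of max minus min over baseline; more negative score means more quench and so TMEM16A activation or potentiation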
# Kir21 inh = Kir2.1 (mouse) channel inhibition; P35561; HEK293-Kir2.1, FluxOR thallium flux fluorescence; stronger effect = lower value; B-score at 10 µM; 310,000 tested, 0.85% active;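 active means fluorescence ratio B-score at or below minus 3 SD of library scores, with starting-brightness B-score within 2 SD, cut at about -4.2 in these data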;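 further: channel flux triggered by added potassium and thallium sulfate stimulus; B-score of peak minus minimum fluorescence over baseline after thallium stimulus; more negative B-score means stronger Kir2.1 block with less thallium influx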
# Target sequence (P35561 whole entry, looked up): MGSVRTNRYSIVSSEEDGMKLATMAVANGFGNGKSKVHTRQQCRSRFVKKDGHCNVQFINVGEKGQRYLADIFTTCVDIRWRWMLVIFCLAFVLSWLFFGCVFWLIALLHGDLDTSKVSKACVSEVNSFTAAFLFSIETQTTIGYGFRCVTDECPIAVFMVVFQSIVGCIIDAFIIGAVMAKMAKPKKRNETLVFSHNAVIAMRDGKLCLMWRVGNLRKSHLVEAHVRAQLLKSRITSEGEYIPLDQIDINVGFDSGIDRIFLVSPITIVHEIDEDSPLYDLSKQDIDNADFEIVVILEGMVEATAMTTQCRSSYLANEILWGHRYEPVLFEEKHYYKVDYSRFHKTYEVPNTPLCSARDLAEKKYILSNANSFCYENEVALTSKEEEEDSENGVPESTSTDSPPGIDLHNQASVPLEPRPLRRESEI
# DNA FID counter = fluorescent intercalator displacement, NS3 helicase counter-screen. DNA fluorescent intercalator displacement, fluorescence. inhibition, % at 7.9 µM. 290,000 tested, 0.17% active. AID 1845; in the data active means inhibition above about 37%;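 further: 0% = vehicle and 100% = reference compound; higher means more ethidium bromide displaced from hairpin DNA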
# ANO1 block = blocks the mouse calcium-activated chloride channel TMEM16A; Q8BHY3; HEK293 TMEM16A/YFP iodide influx fluorescence, ionomycin; normalized B-score (activity score, 25-100; higher = stronger inhibition) at 10 µM; 310,000 tested, 1.2% active; AID 588511;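 active means ratio plate-corrected score three or more library SD toward inhibition, starting fluorescence score within five deviations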;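 further: score derived from kinetic fluorescence span divided by baseline fluorescence per well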
# SR-BI DiI-HDL act = SR-BI HDL lipid transfer activation. activation, % at 12.5 µM. 320,000 tested, 0.096% active. CHO ldlA[mSR-BI] cells, DiI-HDL uptake fluorescence, 3 h; 100 = double the neutral-control signal;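 active means mean replicate activation of at least 60% and every replicate at or above 60%; inconclusive means mean or all-replicate condition met, but not both; inactive means mean below 60% and not all replicates reaching 60%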;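 further: 0% = median plate neutral-control signal and 100% = twice that signal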
#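 Material: SR-BI-overexpressing, LDLR-lacking CHO cells | Dosing: Single compound concentration, delivered by pin transfer | Probe or stimulus: Labelled HDL, 10 µg/mL | Signal: Bottom-read cell fluorescence after medium removal, ex 550/em 595 nm | Schedule: 3 h, 37 °C | Evaluation: HDL uptake via cellular fluorescence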
# SR-BI HDL uptake = mouse SR-BI HDL lipid transfer inhibition; 320,000 tested, 0.96% active; Q61009; ldlA[mSR-BI] CHO cells, DiI-HDL uptake fluorescence, 3 h; inhibition, % at 12.5 µM;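 active means mean replicate inhibition of at least 70% and a set share of replicates each scoring 70 or more; inconclusive means meets just one of the two criteria; inactive means fails both criteria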;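 further: 0% = median of neutral control wells and 100% = median of positive control wells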
# DiI quench = counter-screen for SR-BI lipid transfer inhibitors: DiI fluorescence quenchers. shares compounds with SR-BI HDL uptake. cell-free DiI-HDL fluorescence quenching, 30 min. AC50, µM (doses to about 35 µM), for the others: at the top dose activity change, negative = quenching. 470 tested, 20% active;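 active means quenching, a falling signal, with AC50 below a set limit tied to the top valid dose, actives reach about 32 µM in these data; inconclusive means no clear call, values can overlap the other calls; inactive means rising signal, and the rest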
# Active calls of the source: *; i = inactive; ? = inconclusive; nt = no result shown.
SMILES,TMEM16A act,Kir21 inh,DNA FID counter,ANO1 block,SR-BI DiI-HDL act,SR-BI HDL uptake,DiI quench
Cc1ccc2nc(N3C(=O)C(O)=C(C(=O)c4ccco4)C3c3ccc(C)o3)sc2c1 (stereo unspecified),i,1.5,-17,i,-1,1,nt
O=C1C2CCCCN2C(=O)N1CCCCN1CCN(c2ccccc2Oc2ccccc2)CC1 (stereo unspecified),i,-1.6,8,i,-20,20,nt
Cc1cc(C(=O)COC(=O)c2ccc(Cl)c(S(N)(=O)=O)c2)c(C)n1C1CC1,i,2,nt,i,-75,75*,2%
Cc1c(C(=O)OCc2ccccc2)[nH]c2c1C(=O)CC(c1ccco1)C2 (stereo unspecified),i,1.2,-12,i,-84,84*,-3%
CC(=O)c1cccc(NC(=O)c2ccc3c(c2)CCN3S(=O)(=O)c2ccccc2)c1,i,-0.31,-10,i,-91,91*,1%
CCc1ccc(NCc2ccc(OC)c(Cn3ccnc3)c2)cc1,i,-1.1,-3,i,22,-22,nt
Cc1ccc(S(=O)(=O)N2CCC(C(=O)NNC(=O)c3cccnc3)CC2)cc1,i,0.93,-5,i,4,-4,-1%
Cc1ccc2nc3c(c(C(=O)OCC(=O)N(C)C4CCS(=O)(=O)C4)c2c1)CCCC3 (stereo unspecified),i,0.17,-28,i,-74,74*,-1%
COCCCNC(=O)c1cc(Nc2ccc(OC)cc2OC)nc2ccccc12,i,0.35,-14,i,-33,33,nt
CC1=CC(C)(C)n2c(O)c(N=N)c3c(C)c(C)cc1c32,i,1.1,-14,i,nt,nt,nt
O=C(NC1CCCCC1)C(c1ccc2ncccc2c1)N(Cc1ccco1)C(=O)c1ccc2c(c1)OCCO2 (stereo unspecified),i,1.6,-7,i,14,-14,-2%
CCOc1ccccc1COC(=O)c1cccc(-n2cnnn2)c1,i,1.2,-12,i,-72,72*,1%
O=C(NCC1CCCO1)c1ccc2c(c1)N(Cc1ccc(F)cc1Cl)C(=O)CS2 (stereo unspecified),i,-0.14,-31,i,2,-2,-2%
Cc1cccc(Nc2ccccc2C(=O)OCC(=O)N(C)C2CCS(=O)(=O)C2)c1C (stereo unspecified),i,3.2,-7,i,-73,73*,2%
CC(=O)NCCC1CCN(C(=O)c2cc(COc3ccc(C)nc3)on2)CC1,i,0,-26,i,-76,76*,-6%
Cc1cc2oc(=O)cc(CN3CCN(C/C=C/c4ccccc4)CC3)c2cc1O,i,0.75,16,i,-76,76*,-7%
CCOC(=O)C1CCCN(S(=O)(=O)NC[C@H]2O[C@@H](n3cnc4c(N)ncnc43)[C@H](O)[C@@H]2O)C1 (stereo partly specified),nt,nt,nt,nt,-81,81*,3%
COc1ccc(CN2CCN(C(=O)c3ccc(S(=O)(=O)NCc4ccco4)cc3)CC2)cc1,i,nt,nt,nt,-93,93*,-5%
COc1cc(OC)cc(C(=O)NCC(=O)OCc2cc(=O)oc3cc(OC)ccc23)c1,i,-0.9,-14,i,nt,nt,nt
O=c1[nH]c(C(Cl)Cl)nc2sc3c(c12)CCN(Cc1ccccc1)C3,i,-2.4,1,i,16,-16,nt
O=C(CSc1ncn[nH]1)NCCOc1ccccc1,i,0,8,i,6,-6,nt
C#CCOCCOCCOCCNc1nc(N2CCN(C(=O)CCCCCCCCCCNC(=O)Cn3cc(CCCCCN)nn3)CC2)nc(N2CCN(C(=O)CCCCCCCCCCNC(=O)[C@@H]([C@H](C)O)n3cc(C)nn3)CC2)n1,i,nt,nt,i,-9,9,nt
COc1ccc(NC(=O)c2ccc3c(c2)CCN3S(=O)(=O)c2ccccc2)cc1,i,-1.3,-20,i,-81,81*,-3%
Nc1ccc2c(c1)Cc1cc([N+](=O)[O-])ccc1-2,i,-0.68,11,i,-26,26,nt
COc1ccc(OC)c(-c2oc3ccccc3c(=O)c2O)c1,i,0.64,-3,i,-6,13,nt
SMILES,TMEM16A act,Kir21 inh,DNA FID counter,ANO1 block,SR-BI DiI-HDL act,SR-BI HDL uptake,DiI quench
CN(C(=O)COC(=O)c1cccc(S(=O)(=O)N2CCOCC2)c1)C1CCS(=O)(=O)C1 (stereo unspecified),i,1.4,nt,i,56,-56,nt
COc1ccccc1CCc1nnc(CCC(=O)N(C)Cc2cccc3cnccc23)o1,i,-1.5,-33,i,-75,75*,0%
Cc1ccc(NC(=O)c2cc(-c3ccco3)nc3ccccc23)cc1S(=O)(=O)N1CCOCC1,i,-0.01,-32,i,-102,102*,0%
COC(=O)c1[nH]c2c(c1C)C(=O)CC(c1cccs1)C2 (stereo unspecified),i,0.89,-10,i,-82,82*,-6%
CC(=O)C(C(c1ccccc1)N1CCOCC1)N1CCOCC1 (stereo unspecified),i,nt,nt,nt,14,-14,nt
O=P1(NC2CCCCC2)OCC2(CO1)COP(=O)(NC1CCCCC1)OC2 (stereo unspecified),i,nt,nt,nt,-11,11,nt
COc1cc2c(cc1OC)-c1cc(OCc3ccccc3Cl)nc(=O)n1CC2,i,2.1,-7,i,-73,78*,-4%
C#CCOCCOCCOCCNc1nc(N2CCN(C(=O)CCCCCCCCCCNC(=O)[C@H](CCCCN)n3cc(CCO)nn3)CC2)nc(N2CCN(C(=O)CCCCCCCCCCNC(=O)[C@H](CCCCN)n3cc(CCCC(=O)O)nn3)CC2)n1,i,nt,nt,i,24,-24,nt
O=C(NNC(=O)C1CCCO1)c1ccc(F)cc1 (stereo unspecified),i,-0.07,1,i,20,-20,nt
Nc1ccccc1C(=O)NCc1ccc(Cl)cc1,i,-0.08,0,i,15,-15,nt
CCn1c(CNc2ccc(Cl)cc2)nnc1SCc1ccc(C)cc1,i,-3.2,-19,i,nt,nt,nt
CC1(C)C[C@H]2C3=CCC4[C@@]5(C)CC[C@H](O[C@@H]6O[C@H](C(=O)O)[C@@H](O)[C@H](O)[C@H]6O)[C@@](C)(CO)C5CC[C@@]4(C)[C@]3(C)C[C@H](O)[C@@]2(CO)[C@@H](O)[C@@H]1O (stereo partly specified),i,nt,nt,nt,4,-4,nt
CCOc1ccccc1C(=O)NC(C)CCc1ccccc1 (stereo unspecified),i,-0.44,nt,i,nt,nt,nt
Cc1ccc(NC(=O)C2COc3ccccc3O2)cc1S(=O)(=O)N1CCCCC1 (stereo unspecified),i,nt,nt,nt,-11,11,nt

# Bioassay records: PubChem, several laboratories
